Data as given in the M2OR odorant receptor database.
Positions count from the first letter of the chain named.

Columns and labels:
Conditions in all cases: stereoisomer not certain
OR1D4 (Homo sapiens) = target: T1, OR1D4 (Homo sapiens) (UniProt P47884)
T1 sequence (whole entry): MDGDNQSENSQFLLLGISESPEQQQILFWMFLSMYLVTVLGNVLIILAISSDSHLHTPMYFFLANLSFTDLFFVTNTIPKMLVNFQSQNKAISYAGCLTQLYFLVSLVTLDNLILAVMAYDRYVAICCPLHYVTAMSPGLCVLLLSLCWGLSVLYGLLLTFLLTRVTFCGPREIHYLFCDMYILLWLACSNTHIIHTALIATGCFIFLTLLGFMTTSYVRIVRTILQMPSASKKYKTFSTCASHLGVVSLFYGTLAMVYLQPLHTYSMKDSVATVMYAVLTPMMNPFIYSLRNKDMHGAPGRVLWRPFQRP
How it was run: (§1)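 Values were gathered from published papers (main text and supplementary material), with extra details requested from the original authors when needed, and checked for typos and inconsistencies. Each receptor–molecule pair is called responsive (active) if the original authors judged the measured signal statistically different from baseline, and non-responsive (inactive) otherwise. Assay methods varied by source, often transient mammalian cell-line luciferase assays. Recorded details include cell line, G-protein, co-transfected protein and tags.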

OR1D5 (Homo sapiens) = target: T2, OR1D5 (Homo sapiens) (UniProt P58170)
T2 sequence (whole entry): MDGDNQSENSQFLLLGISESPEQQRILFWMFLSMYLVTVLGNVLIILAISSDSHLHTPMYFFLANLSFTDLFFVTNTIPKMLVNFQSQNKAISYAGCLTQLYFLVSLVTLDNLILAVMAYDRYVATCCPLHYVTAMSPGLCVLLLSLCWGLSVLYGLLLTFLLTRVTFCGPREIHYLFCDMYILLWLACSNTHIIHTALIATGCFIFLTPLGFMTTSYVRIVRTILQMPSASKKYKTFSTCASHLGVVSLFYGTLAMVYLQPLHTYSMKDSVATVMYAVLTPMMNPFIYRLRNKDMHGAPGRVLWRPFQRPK
How it was run: as §1

OR1E1 (Homo sapiens) = target: T3, OR1E1 (Homo sapiens) (UniProt P30953)
T3 sequence (whole entry): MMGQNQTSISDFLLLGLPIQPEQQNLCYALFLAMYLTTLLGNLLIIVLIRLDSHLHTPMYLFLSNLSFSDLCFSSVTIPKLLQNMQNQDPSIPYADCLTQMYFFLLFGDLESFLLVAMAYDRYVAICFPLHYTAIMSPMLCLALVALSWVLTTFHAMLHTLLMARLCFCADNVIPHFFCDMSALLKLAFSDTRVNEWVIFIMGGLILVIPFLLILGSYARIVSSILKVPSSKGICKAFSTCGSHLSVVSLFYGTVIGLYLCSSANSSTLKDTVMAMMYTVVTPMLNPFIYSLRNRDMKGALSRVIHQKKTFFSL
How it was run: as §1

OR1E2 (Homo sapiens) = target: T4, OR1E2 (Homo sapiens) (UniProt P47887)
T4 sequence (whole entry): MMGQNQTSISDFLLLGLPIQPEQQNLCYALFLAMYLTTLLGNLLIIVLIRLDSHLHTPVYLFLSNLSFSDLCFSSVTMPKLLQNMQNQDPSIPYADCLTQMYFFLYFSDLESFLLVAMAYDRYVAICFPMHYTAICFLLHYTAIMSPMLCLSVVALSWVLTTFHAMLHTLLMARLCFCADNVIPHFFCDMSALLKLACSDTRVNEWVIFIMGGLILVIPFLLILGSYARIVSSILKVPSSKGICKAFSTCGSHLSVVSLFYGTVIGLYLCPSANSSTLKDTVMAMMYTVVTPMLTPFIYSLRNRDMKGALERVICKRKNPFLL
How it was run: as §1

OR1F1 (Homo sapiens) = target: T5, OR1F1 (Homo sapiens) (UniProt O43749)
T5 sequence (whole entry): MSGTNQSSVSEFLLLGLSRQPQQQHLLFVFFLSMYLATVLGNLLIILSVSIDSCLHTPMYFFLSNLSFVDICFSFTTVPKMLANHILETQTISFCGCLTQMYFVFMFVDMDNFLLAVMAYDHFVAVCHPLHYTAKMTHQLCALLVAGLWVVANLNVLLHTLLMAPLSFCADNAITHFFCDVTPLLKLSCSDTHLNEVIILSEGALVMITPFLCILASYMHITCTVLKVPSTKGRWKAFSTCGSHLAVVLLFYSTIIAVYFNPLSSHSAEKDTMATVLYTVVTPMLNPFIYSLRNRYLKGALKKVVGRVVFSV
How it was run: as §1

OR1F12P (Homo sapiens) = target: T6, OR1F12P (Homo sapiens) (UniProt Q8NHA8)
T6 sequence (whole entry): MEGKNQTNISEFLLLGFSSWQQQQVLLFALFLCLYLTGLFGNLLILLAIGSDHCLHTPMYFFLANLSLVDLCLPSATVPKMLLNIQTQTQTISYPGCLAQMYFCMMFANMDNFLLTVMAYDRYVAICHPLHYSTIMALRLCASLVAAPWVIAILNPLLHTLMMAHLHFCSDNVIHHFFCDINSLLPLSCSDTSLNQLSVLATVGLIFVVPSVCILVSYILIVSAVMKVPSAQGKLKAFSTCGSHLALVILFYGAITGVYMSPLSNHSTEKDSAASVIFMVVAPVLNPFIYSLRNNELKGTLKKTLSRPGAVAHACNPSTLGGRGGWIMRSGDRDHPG
How it was run: as §1

OR1G1 (Homo sapiens) = target: T7, OR1G1 (Homo sapiens) (UniProt P47890)
T7 sequence (whole entry): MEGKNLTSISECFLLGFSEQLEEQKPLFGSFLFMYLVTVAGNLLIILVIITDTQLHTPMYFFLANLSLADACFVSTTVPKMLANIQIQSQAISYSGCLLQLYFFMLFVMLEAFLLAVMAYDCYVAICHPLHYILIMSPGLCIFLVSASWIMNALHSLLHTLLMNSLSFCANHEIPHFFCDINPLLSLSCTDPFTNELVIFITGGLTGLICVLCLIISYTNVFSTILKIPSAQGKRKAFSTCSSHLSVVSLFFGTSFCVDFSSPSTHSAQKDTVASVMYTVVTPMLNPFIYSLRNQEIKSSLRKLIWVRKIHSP
How it was run: as §1

OR1I1 (Homo sapiens) = target: T8, OR1I1 (Homo sapiens) (UniProt O60431)
T8 sequence (whole entry): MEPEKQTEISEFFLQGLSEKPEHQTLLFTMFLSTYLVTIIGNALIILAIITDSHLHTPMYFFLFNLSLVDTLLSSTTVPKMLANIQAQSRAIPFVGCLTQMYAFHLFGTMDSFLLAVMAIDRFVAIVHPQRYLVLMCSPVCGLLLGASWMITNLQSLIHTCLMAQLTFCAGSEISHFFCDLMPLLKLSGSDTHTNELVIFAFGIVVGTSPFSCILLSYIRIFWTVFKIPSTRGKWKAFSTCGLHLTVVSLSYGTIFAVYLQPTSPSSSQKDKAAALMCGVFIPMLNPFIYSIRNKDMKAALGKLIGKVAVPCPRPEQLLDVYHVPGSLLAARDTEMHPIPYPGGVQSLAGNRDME
How it was run: as §1

OR1J1 (Homo sapiens) = target: T9, OR1J1 (Homo sapiens) (UniProt Q8NGS3)
T9 sequence (whole entry): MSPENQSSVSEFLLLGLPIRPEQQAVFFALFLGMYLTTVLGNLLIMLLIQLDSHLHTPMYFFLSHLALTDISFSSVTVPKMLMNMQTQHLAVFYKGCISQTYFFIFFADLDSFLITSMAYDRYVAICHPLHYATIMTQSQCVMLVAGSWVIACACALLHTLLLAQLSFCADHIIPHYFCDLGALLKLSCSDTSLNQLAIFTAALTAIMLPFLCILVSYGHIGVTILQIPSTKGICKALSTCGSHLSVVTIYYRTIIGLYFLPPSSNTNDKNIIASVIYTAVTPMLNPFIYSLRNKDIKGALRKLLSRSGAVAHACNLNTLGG
How it was run: as §1

OR1J2 (Homo sapiens) = target: T10, OR1J2 (Homo sapiens) (UniProt Q8NGS2)
T10 sequence (whole entry): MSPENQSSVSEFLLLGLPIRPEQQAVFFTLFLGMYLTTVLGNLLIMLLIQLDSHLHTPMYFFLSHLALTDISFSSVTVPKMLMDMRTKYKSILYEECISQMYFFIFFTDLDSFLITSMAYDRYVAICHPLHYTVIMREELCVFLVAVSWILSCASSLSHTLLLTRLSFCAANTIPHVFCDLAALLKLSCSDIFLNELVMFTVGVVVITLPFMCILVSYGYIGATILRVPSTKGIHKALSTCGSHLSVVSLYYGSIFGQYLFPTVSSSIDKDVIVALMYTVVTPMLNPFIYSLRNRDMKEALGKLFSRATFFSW
How it was run: as §1

OR1J4 (Homo sapiens) = target: T11, OR1J4 (Homo sapiens) (UniProt Q8NGS1)
T11 sequence (whole entry): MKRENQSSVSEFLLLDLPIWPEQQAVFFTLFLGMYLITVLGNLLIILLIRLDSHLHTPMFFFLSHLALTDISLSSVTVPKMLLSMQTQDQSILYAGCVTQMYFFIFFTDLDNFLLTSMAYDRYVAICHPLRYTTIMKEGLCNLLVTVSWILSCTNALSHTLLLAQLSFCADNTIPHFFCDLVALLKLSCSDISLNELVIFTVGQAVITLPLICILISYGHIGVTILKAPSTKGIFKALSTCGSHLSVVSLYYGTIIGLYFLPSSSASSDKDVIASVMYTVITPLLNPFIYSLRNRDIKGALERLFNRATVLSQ
How it was run: as §1

OR1K1 (Homo sapiens) = target: T12, OR1K1 (Homo sapiens) (UniProt Q8NGR3)
T12 sequence (whole entry): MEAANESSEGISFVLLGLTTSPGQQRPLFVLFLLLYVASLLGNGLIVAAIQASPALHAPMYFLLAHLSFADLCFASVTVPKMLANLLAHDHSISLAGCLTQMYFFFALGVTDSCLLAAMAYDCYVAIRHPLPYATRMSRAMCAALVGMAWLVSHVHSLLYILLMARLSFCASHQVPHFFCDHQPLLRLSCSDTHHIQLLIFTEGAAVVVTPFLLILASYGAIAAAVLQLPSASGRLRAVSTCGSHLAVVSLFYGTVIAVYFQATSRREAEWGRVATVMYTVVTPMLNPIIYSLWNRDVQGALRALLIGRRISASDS
How it was run: as §1

OR1L1 (Homo sapiens) = target: T13, OR1L1 (Homo sapiens) (UniProt Q8NH94)
T13 sequence (whole entry): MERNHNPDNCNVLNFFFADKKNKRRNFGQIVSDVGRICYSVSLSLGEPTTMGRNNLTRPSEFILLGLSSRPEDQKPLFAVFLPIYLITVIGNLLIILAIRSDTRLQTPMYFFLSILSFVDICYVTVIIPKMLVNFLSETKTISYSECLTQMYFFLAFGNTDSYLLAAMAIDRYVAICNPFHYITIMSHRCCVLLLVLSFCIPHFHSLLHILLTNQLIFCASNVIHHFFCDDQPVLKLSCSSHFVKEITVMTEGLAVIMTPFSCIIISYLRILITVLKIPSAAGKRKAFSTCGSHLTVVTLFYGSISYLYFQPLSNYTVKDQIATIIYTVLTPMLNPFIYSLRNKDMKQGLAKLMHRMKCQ
How it was run: as §1

OR1E2 = tested on: T14, OR1E2
T14 sequence (whole entry): T4 sequence (whole entry) with C27R
How it was run: as §1

OR1F1 = tested on: T15, OR1F1
T15 sequence (whole entry): T5 sequence (whole entry) with F75S
How it was run: as §1

OR1L1 = tested on: T16, OR1L1
T16 sequence (whole entry): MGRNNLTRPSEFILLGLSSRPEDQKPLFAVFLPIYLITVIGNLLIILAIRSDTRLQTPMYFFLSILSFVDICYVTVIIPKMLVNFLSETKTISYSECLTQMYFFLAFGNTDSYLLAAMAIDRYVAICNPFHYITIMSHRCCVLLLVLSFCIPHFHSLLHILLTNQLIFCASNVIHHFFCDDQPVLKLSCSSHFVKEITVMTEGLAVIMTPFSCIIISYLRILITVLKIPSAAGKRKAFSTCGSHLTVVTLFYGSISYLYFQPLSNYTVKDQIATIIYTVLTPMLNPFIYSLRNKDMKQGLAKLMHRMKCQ
How it was run: as §1

## CCCCC(S)C(C)CO (stereo not drawn)
OR1D4 (Homo sapiens)
  odorant receptor agonist call: inactive
OR1D5 (Homo sapiens)
  odorant receptor agonist call: inactive
OR1E1 (Homo sapiens)
  odorant receptor agonist call: inactive
OR1E2 (Homo sapiens)
  odorant receptor agonist call: inactive
OR1F1 (Homo sapiens)
  odorant receptor agonist call: inactive
OR1F12P (Homo sapiens)
  odorant receptor agonist call: inactive
OR1G1 (Homo sapiens)
  odorant receptor agonist call: inactive
OR1I1 (Homo sapiens)
  odorant receptor agonist call: inactive
OR1J1 (Homo sapiens)
  odorant receptor agonist call: inactive
OR1J2 (Homo sapiens)
  odorant receptor agonist call: inactive
OR1J4 (Homo sapiens)
  odorant receptor agonist call: active
OR1K1 (Homo sapiens)
  odorant receptor agonist call: inactive
OR1L1 (Homo sapiens)
  odorant receptor agonist call: inactive

## CC(CC=O)c1ccc(C(C)(C)C)cc1 (stereo not drawn)
OR1G1 (Homo sapiens)
  odorant receptor agonist call: inactive

## Cc1cnccn1
OR1G1 (Homo sapiens)
  odorant receptor agonist call: active

## CC=CC(=O)C1C(C)=CCCC1(C)C (stereo not drawn)
OR1G1 (Homo sapiens)
  odorant receptor agonist call: inactive

## CCC1OC(C)=C(O)C1=O (stereo not drawn)
OR1D5 (Homo sapiens)
  odorant receptor agonist call: inactive
OR1E1 (Homo sapiens)
  odorant receptor agonist call: inactive
OR1E2 (Homo sapiens)
  odorant receptor agonist call: inactive
OR1E2
  odorant receptor agonist call: inactive
OR1F1 (Homo sapiens)
  odorant receptor agonist call: inactive
OR1F12P (Homo sapiens)
  odorant receptor agonist call: inactive
OR1F1
  odorant receptor agonist call: inactive
OR1G1 (Homo sapiens)
  odorant receptor agonist call: inactive
OR1I1 (Homo sapiens)
  odorant receptor agonist call: inactive
OR1J1 (Homo sapiens)
  odorant receptor agonist call: inactive
OR1J2 (Homo sapiens)
  odorant receptor agonist call: inactive
OR1J4 (Homo sapiens)
  odorant receptor agonist call: inactive
OR1K1 (Homo sapiens)
  odorant receptor agonist call: inactive
OR1L1
  odorant receptor agonist call: inactive

## CC(CO)CS (stereo not drawn)
OR1D4 (Homo sapiens)
  odorant receptor agonist call: inactive
OR1D5 (Homo sapiens)
  odorant receptor agonist call: inactive
OR1E1 (Homo sapiens)
  odorant receptor agonist call: inactive
OR1E2 (Homo sapiens)
  odorant receptor agonist call: inactive
OR1F1 (Homo sapiens)
  odorant receptor agonist call: inactive
OR1F12P (Homo sapiens)
  odorant receptor agonist call: inactive
OR1G1 (Homo sapiens)
  odorant receptor agonist call: inactive
OR1I1 (Homo sapiens)
  odorant receptor agonist call: inactive
OR1J1 (Homo sapiens)
  odorant receptor agonist call: inactive
OR1J2 (Homo sapiens)
  odorant receptor agonist call: inactive
OR1J4 (Homo sapiens)
  odorant receptor agonist call: inactive
OR1K1 (Homo sapiens)
  odorant receptor agonist call: inactive
OR1L1 (Homo sapiens)
  odorant receptor agonist call: inactive
